Assay results taken from ChEMBL document CHEMBL3124806, “Imidazopyridine-fused [1,3]-diazepinones: synthesis and antiproliferative activity” (Eur J Med Chem, 2014).

Experiments:
Type in all cases: functional
T47D = assay: Cytotoxicity against human T47D cells assessed as cell growth at 10 uM after 48 hrs by SRB assay relative to untreated control; conditions: read-out: Activity
Procedure, shortened: (§1)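 NCI-60 single-dose screen. Compounds were added to the cultures at 10 μM and incubated for 48 h. The end point was sulforhodamine B protein staining read spectrophotometrically. Growth is reported as percent of untreated control cells.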

MDA-MB-231 = assay: Cytotoxicity against human MDA-MB-231 cells assessed as cell growth at 10 uM after 48 hrs by SRB assay relative to untreated control; conditions: MDA-MB-231, 48 h, read-out: Activity
Procedure, shortened: (§2)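 NCI-60 one-dose screen: each agent added at 10 µM, cultures incubated 48 h. Endpoint by sulforhodamine B protein-binding dye read spectrophotometrically; growth expressed as percent of untreated control cells.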

DU-145 = assay: Cytotoxicity against human DU145 cells assessed as cell growth at 10 uM after 48 hrs by SRB assay relative to untreated control; conditions: DU-145, 48 h, read-out: Activity
Procedure, shortened: (§3)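 NCI-60 panel screen at a single concentration of 10 μM with 48 h incubation. Cell density measured by sulforhodamine B protein-binding dye and read spectrophotometrically. Growth expressed as percent of untreated control cells.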

PC-3 = assay: Cytotoxicity against human PC3 cells assessed as cell growth at 10 uM after 48 hrs by SRB assay relative to untreated control; conditions: PC-3, 48 h, read-out: Activity; procedure, shortened: as §2
SN12C = assay: Cytotoxicity against human SN12C cells assessed as cell growth at 10 uM after 48 hrs by SRB assay relative to untreated control; conditions: read-out: Activity; procedure, shortened: as §1
ACHN = assay: Cytotoxicity against human ACHN cells assessed as cell growth at 10 uM after 48 hrs by SRB assay relative to untreated control; conditions: read-out: Activity; procedure, shortened: as §3
786-0 = assay: Cytotoxicity against human […] cells assessed as cell growth at 10 uM after 48 hrs by SRB assay relative to untreated control; conditions: 786-0, 48 h, read-out: Activity; procedure, shortened: as §3
SK-OV-3 = assay: Cytotoxicity against human SKOV3 cells assessed as cell growth at 10 uM after 48 hrs by SRB assay relative to untreated control; conditions: SK-OV-3, 48 h, read-out: Activity; procedure, shortened: as §1
[1] = Cytotoxicity against human NCI-ADR-RES cells assessed as cell growth at 10 uM after 48 hrs by SRB assay relative to untreated control; conditions: read-out: Activity; procedure, shortened: as §2
[2] = Cytotoxicity against human OVCAR4 cells assessed as cell growth at 10 uM after 48 hrs by SRB assay relative to untreated control; conditions: OVCAR-4, 48 h, read-out: Activity; procedure, shortened: as §2
IGROV-1 = assay: Cytotoxicity against human IGROV1 cells assessed as cell growth at 10 uM after 48 hrs by SRB assay relative to untreated control; conditions: IGROV-1, 48 h, read-out: Activity; procedure, shortened: as §3
[3] = Cytotoxicity against human UACC257 cells assessed as cell growth at 10 uM after 48 hrs by SRB assay relative to untreated control; conditions: UACC-257, 48 h, read-out: Activity; procedure, shortened: as §1
SK-MEL-5 = assay: Cytotoxicity against human SK-MEL-5 cells assessed as cell growth at 10 uM after 48 hrs by SRB assay relative to untreated control; conditions: SK-MEL-5, 48 h, read-out: Activity; procedure, shortened: as §1
SK-MEL-2 = assay: Cytotoxicity against human SK-MEL-2 cells assessed as cell growth at 10 uM after 48 hrs by SRB assay relative to untreated control; conditions: SK-MEL-2, 48 h, read-out: Activity; procedure, shortened: as §2
M14 = assay: Cytotoxicity against human M14 cells assessed as cell growth at 10 uM after 48 hrs by SRB assay relative to untreated control; conditions: M14, 48 h, read-out: Activity; procedure, shortened: as §3
Malme-3M = assay: Cytotoxicity against human MALME-3M cells assessed as cell growth at 10 uM after 48 hrs by SRB assay relative to untreated control; conditions: read-out: Activity; procedure, shortened: as §3
U-251 = assay: Cytotoxicity against human U251 cells assessed as cell growth at 10 uM after 48 hrs by SRB assay relative to untreated control; conditions: U-251, 48 h, read-out: Activity; procedure, shortened: as §1
SF-295 = assay: Cytotoxicity against human SF295 cells assessed as cell growth at 10 uM after 48 hrs by SRB assay relative to untreated control; conditions: SF-295, 48 h, read-out: Activity; procedure, shortened: as §2
SF-268 = assay: Cytotoxicity against human SF268 cells assessed as cell growth at 10 uM after 48 hrs by SRB assay relative to untreated control; conditions: SF-268, 48 h, read-out: Activity; procedure, shortened: as §2
SW-620 = assay: Cytotoxicity against human SW620 cells assessed as cell growth at 10 uM after 48 hrs by SRB assay relative to untreated control; conditions: SW-620, 48 h, read-out: Activity; procedure, shortened: as §1
KM12 = assay: Cytotoxicity against human KM12 cells assessed as cell growth at 10 uM after 48 hrs by SRB assay relative to untreated control; conditions: KM12, 48 h, read-out: Activity; procedure, shortened: as §3
HT-29 = assay: Cytotoxicity against human HT-29 cells assessed as cell growth at 10 uM after 48 hrs by SRB assay relative to untreated control; conditions: HT-29, 48 h, read-out: Activity; procedure, shortened: as §3
HCT-15 = assay: Cytotoxicity against human HCT15 cells assessed as cell growth at 10 uM after 48 hrs by SRB assay relative to untreated control; conditions: HCT-15, 48 h, read-out: Activity; procedure, shortened: as §3
HCT-116 = assay: Cytotoxicity against human HCT116 cells assessed as cell growth at 10 uM after 48 hrs by SRB assay relative to untreated control; conditions: HCT-116, 48 h, read-out: Activity; procedure, shortened: as §3
HCC 2998 = assay: Cytotoxicity against human HCC2998 cells assessed as cell growth at 10 uM after 48 hrs by SRB assay relative to untreated control; conditions: HCC 2998, 48 h, read-out: Activity; procedure, shortened: as §3
NCI-H522 = assay: Cytotoxicity against human NCI-H522 cells assessed as cell growth at 10 uM after 48 hrs by SRB assay relative to untreated control; conditions: NCI-H522, 48 h, read-out: Activity; procedure, shortened: as §2
NCI-H23 = assay: Cytotoxicity against human NCI-H23 cells assessed as cell growth at 10 uM after 48 hrs by SRB assay relative to untreated control; conditions: NCI-H23, 48 h, read-out: Activity; procedure, shortened: as §2
NCI-H226 = assay: Cytotoxicity against human NCI-H226 cells assessed as cell growth at 10 uM after 48 hrs by SRB assay relative to untreated control; conditions: NCI-H226, 48 h, read-out: Activity; procedure, shortened: as §2
HOP-92 = assay: Cytotoxicity against human HOP92 cells assessed as cell growth at 10 uM after 48 hrs by SRB assay relative to untreated control; conditions: HOP-92, 48 h, read-out: Activity; procedure, shortened: as §3
HOP-62 = assay: Cytotoxicity against human HOP62 cells assessed as cell growth at 10 uM after 48 hrs by SRB assay relative to untreated control; conditions: HOP-62, 48 h, read-out: Activity; procedure, shortened: as §3
A549 = assay: Cytotoxicity against human A549 cells assessed as cell growth at 10 uM after 48 hrs by SRB assay relative to untreated control; conditions: A549, 48 h, read-out: Activity; procedure, shortened: as §3
CCRF-CEM = assay: Cytotoxicity against human CCRF-CEM cells assessed as cell growth at 10 uM after 48 hrs by SRB assay relative to untreated control; conditions: read-out: Activity; procedure, shortened: as §3

Q: For `Cc1ccc(C2=Nc3nc4ccccn4c3C(=O)[C@H](C)N2)cc1`, which growth at 10 µM (T47D) is on record?
A: The growth at 10 µM was 103%.

Q: What about the growth at 10 µM (MDA-MB-231) of the same molecule?
A: Its growth at 10 µM is 79.7%.

Q: And the growth at 10 µM (DU-145)?
A: The growth at 10 µM was 112%.

Q: What about the growth at 10 µM (PC-3) of the same molecule?
A: The growth at 10 µM was 72.9%.

Q: What about the growth at 10 µM (SN12C) of the same molecule?
A: The growth at 10 µM was 93.9%.

Q: What about the growth at 10 µM (ACHN) of the same molecule?
A: Its growth at 10 µM is 81%.

Q: What about the growth at 10 µM (786-0) of the same molecule?
A: The growth at 10 µM was 98.4%.

Q: And the growth at 10 µM (SK-OV-3)?
A: The growth at 10 µM was 90.2%.

Q: And the growth at 10 µM [1]?
A: The growth at 10 µM was 79.6%.

Q: What about the growth at 10 µM [2] of the same molecule?
A: Its growth at 10 µM is 88.7%.

Q: What about the growth at 10 µM (IGROV-1) of the same molecule?
A: The growth at 10 µM was 70.9%.

Q: What about the growth at 10 µM [3] of the same molecule?
A: Its growth at 10 µM is 90.3%.

Q: What about the growth at 10 µM (SK-MEL-5) of the same molecule?
A: The growth at 10 µM was 81.7%.

Q: And the growth at 10 µM (SK-MEL-2)?
A: Its growth at 10 µM is 69.5%.

Q: And the growth at 10 µM (M14)?
A: The growth at 10 µM was 87%.

Q: And the growth at 10 µM (Malme-3M)?
A: The growth at 10 µM was 82.6%.

Q: What about the growth at 10 µM (U-251) of the same molecule?
A: The growth at 10 µM was 95.5%.

Q: And the growth at 10 µM (SF-295)?
A: The growth at 10 µM was 87.4%.

Q: And the growth at 10 µM (SF-268)?
A: The growth at 10 µM was 99.7%.

Q: And the growth at 10 µM (SW-620)?
A: The growth at 10 µM was 82.3%.

Q: What about the growth at 10 µM (KM12) of the same molecule?
A: The growth at 10 µM was 70.3%.

Q: What about the growth at 10 µM (HT-29) of the same molecule?
A: Its growth at 10 µM is 82.8%.

Q: What about the growth at 10 µM (HCT-15) of the same molecule?
A: The growth at 10 µM was 71.9%.

Q: What about the growth at 10 µM (HCT-116) of the same molecule?
A: The growth at 10 µM was 91.1%.

Q: What about the growth at 10 µM (HCC 2998) of the same molecule?
A: Its growth at 10 µM is 104%.

Q: What about the growth at 10 µM (NCI-H522) of the same molecule?
A: Its growth at 10 µM is 66.5%.

Q: And the growth at 10 µM (NCI-H23)?
A: The growth at 10 µM was 85%.

Q: And the growth at 10 µM (NCI-H226)?
A: Its growth at 10 µM is 80.5%.

Q: What about the growth at 10 µM (HOP-92) of the same molecule?
A: The growth at 10 µM was 66.3%.

Q: And the growth at 10 µM (HOP-62)?
A: The growth at 10 µM was 62.9%.

Q: And the growth at 10 µM (A549)?
A: The growth at 10 µM was 92.9%.

Q: What about the growth at 10 µM (CCRF-CEM) of the same molecule?
A: Its growth at 10 µM is 85.2%.
